The values that follow come from ChEMBL document CHEMBL1157078, “Cytotoxic activities of several geranyl-substituted flavanones” (J Nat Prod, 2010).

Assay [1] concerns MCF7. The assay is described as follows: Cytotoxicity against human MCF7 cells assessed as viable cells after 72 hrs by calcein AM assay. Type of assay: functional, cell-based. To be noted: MCF7, 72 h. The procedure, abridged: (§1)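 Cells kept in DMEM with 10% FBS, L-glutamine and antibiotics at 37 °C, 5% CO2, and seeded at about 1.25×10^5 cells/mL, then left 3 h to stabilize. Six 3-fold dilutions were added in triplicate (final 100 to 0.4 μM, DMSO ≤0.6%) for 72 h. Viable cells were stained with 2 μM calcein AM for 1 h and fluorescence read at 485/538 nm. EC50 came from dose-response curves of three independent measurements, ±SD.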

Assay [2] concerns CCRF-CEM. The experiment in a line: Cytotoxicity against human CEM cells assessed as viable cells after 72 hrs by calcein AM assay. The assay is classed as functional, cell-based. The procedure, abridged: as §1
Assay [3] deals with RPMI-8226. The experiment in a line: Cytotoxicity against human RPMI8226 cells assessed as viable cells after 72 hrs by calcein AM assay. Type of assay: functional, cell-based. The note with it: RPMI-8226, 72 h. The procedure, abridged: as §1
For assay [4], the system named is U-266. The experiment in a line: Cytotoxicity against human U266 cells assessed as viable cells after 72 hrs by calcein AM assay. The note with it: U-266, 72 h. The assay is classed as functional, cell-based. The procedure, abridged: as §1
In assay [5] the test system is BJ. The assay is described as follows: Cytotoxicity against human BJ cells assessed as viable cells after 72 hrs by calcein AM assay. Type of assay: cell-based. The procedure, abridged: as §1
Assay [6] concerns THP-1. The assay is described as follows: Cytotoxicity against human THP1 cells after 72 hrs by erythosin B staining method. The assay is classed as functional, cell-based. The note with it: THP-1, 72 h. A digest of the protocol: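 THP-1 cells from ECACC, kept in RPMI with 10% FBS, 2% L-glutamine and 1% penicillin/streptomycin at 37 °C, 5% CO2. Compounds in DMSO were added at five increasing concentrations and cells incubated 72 h. Cells were mixed 1:1 with 0.1% erythrosin B in PBS (pH 7.2-7.4), and unstained (viable) and red (nonviable) cells counted by hemocytometer. EC50 came from dose-response curves of three independent measurements, ±SD.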

Assay [7] concerns HeLa. The assay is described as follows: Cytotoxicity against human HeLa cells assessed as viable cells after 72 hrs by calcein AM assay. The assay is classed as functional, cell-based. The procedure, abridged: as §1

pEC50: −log10 of the molar value.

Regarding `CC(C)=CCC/C(C)=C/Cc1c(O)cc2c(c1O)C(=O)C[C@@H](c1cc(O)cc(O)c1)O2`, the pEC50 was above 5.00 in assay [1]; 4.91 in assay [2]; 5.15 in assay [3]; 5.72 in assay [4]; 5.12 in assay [5]; 5.07 in assay [6]. For the same compound, the pEC50 in assay [7] was 5.20.
`COc1cc(O)c([C@@H]2CC(=O)c3c(O)cc(O)cc3O2)cc1C/C=C(\C)CCC=C(C)C`: the pEC50 in assay [1], in assay [2], in assay [3], in assay [4], in assay [5] and in assay [6] was below 5.00 in each case. In addition, in assay [7], the pEC50 is below 5.00.
As for `COc1cc([C@@H]2CC(=O)c3c(cc(O)c(C/C=C(\C)CCC=C(C)C)c3O)O2)ccc1O`, the pEC50 in assay [1], in assay [2], in assay [3], in assay [4], in assay [5] and in assay [6] was above 5.00 in each case. Further, the pEC50 in assay [7] was 5.04.
As to `COc1cc([C@H]2Oc3cc(O)c(C/C=C(\C)CCC=C(C)C)c(O)c3C(=O)[C@@H]2O)ccc1O`, the negative logarithm of the EC50 (pEC50) in assay [1], in assay [2], in assay [3], in assay [4], in assay [5] and in assay [6] was below 5.00 each time. The pEC50 in assay [7] is below 5.00.
Turning to `COc1cc([C@@H]2CC(=O)c3c(cc(O)c(C/C=C(\C)CCC=C(C)C)c3O)O2)cc(O)c1O`, the pEC50 in assay [1] is above 5.00; in assay [2], above 5.00; in assay [3], 5.14; in assay [4], 5.26; in assay [5] it was 5.33; in assay [6] it was above 5.00. Besides, the negative-log EC50 (pEC50) in assay [7] is 5.13.
In the case of `COc1cc([C@@H]2CC(=O)c3c(cc(O)c(C/C=C(\C)CCC=C(C)C)c3O)O2)cc(OC)c1O`, the pEC50 in assay [1], in assay [2], in assay [3], in assay [4], in assay [5] and in assay [6] was below 5.00 in each case. Also, the pEC50 in assay [7] is below 5.00.
As for `CC(C)=CCC/C(C)=C/Cc1cc(C2CC(=O)c3c(O)cc(O)cc3O2)c(O)cc1O` (racemic) [KUWANON E], the pEC50 in assay [1], in assay [2], in assay [3], in assay [4], in assay [5] and in assay [6] was below 5.00 each time. Also, the pEC50 in assay [7] is below 5.00.
As for `O=C1c2c(O)cc(O)cc2O[C@H](c2ccc(O)c(O)c2)[C@H]1O` [(+)-TAXIFOLIN], the pEC50 in assay [1], in assay [2], in assay [3], in assay [4], in assay [5] and in assay [6] was below 5.00 in each case. In assay [7], the pEC50 is below 5.00.
As for `CC(C)=CCC/C(C)=C/Cc1c(O)cc2c(c1O)C(=O)C[C@@H](c1ccc(O)cc1)O2` [BONANNIONE A], the pEC50 was below 5.00 in assay [1]; 4.94 in assay [2]; below 5.00 in assay [3]; below 5.00 in assay [4]; below 5.00 in assay [5]; below 5.00 in assay [6]. In addition, the pEC50 in assay [7] was below 5.00.
As for `CC[C@@]1(O)C(=O)OCc2c1cc1n(c2=O)Cc2cc3ccccc3nc2-1` [CAMPTOTHECIN], the pEC50 in assay [6] was 6.80.
With `CCOC(=O)NC1=C(N2CC2)C(=O)C(NC(=O)OCC)=C(N2CC2)C1=O` [DIAZIQUONE], the pEC50 was 5.40 in assay [1]; 6.07 in assay [2]; 5.47 in assay [3]; 5.55 in assay [4]; above 5.00 in assay [5]; 5.19 in assay [7].
As to `COc1ccc([C@@H]2CC(=O)c3c(O)cc(O)cc3O2)cc1O` [HESPERETIN], the pEC50 in assay [1], in assay [2], in assay [3], in assay [4], in assay [5] and in assay [6] was below 5.00 in each case. Besides, the pEC50 in assay [7] is below 5.00.
Turning to `O=C1C[C@@H](c2ccc(O)cc2)Oc2cc(O)cc(O)c21` [NARINGENIN], the pEC50 in assay [1], in assay [2], in assay [3], in assay [4], in assay [5] and in assay [6] was below 5.00 in each case. For the same compound, in assay [7], the pEC50 was below 5.00.
Turning to `CC(C)=CCC/C(C)=C/Cc1c(O)cc2c(c1O)C(=O)C[C@@H](c1ccc(O)c(O)c1)O2` [NYMPHAEOL A], the pEC50 is above 5.00 in assay [1]; 5.49 in assay [2]; above 5.00 in assay [3]; 5.62 in assay [4]; 5.23 in assay [5]; above 5.00 in assay [6]. For the same compound, in assay [7], the pEC50 was above 5.00.
On to `CC[C@H](CO)Nc1nc(NCc2ccccc2O)c2ncn(C(C)C)c2n1` [OLOMOUCINE II], for which the pEC50 in assay [1] was 5.34; in assay [2], 5.09; in assay [3] it was 5.22; in assay [4] it was 5.14; in assay [5], 5.27; in assay [7], 5.00.
As for `COc1cc([C@@H]2CC(=O)c3c(cc(O)c(C/C=C(\C)C/C=C/C(C)(C)O)c3O)O2)ccc1O` [TOMENTODIPLACONE B], the pEC50 in assay [1], in assay [2], in assay [3], in assay [4], in assay [5] and in assay [6] was below 5.00 in each case. Besides, the pEC50 in assay [7] is below 5.00.
For the compound `C=C(C)C(O)CC/C(C)=C/Cc1c(O)cc2c(c1O)C(=O)C[C@@H](c1ccc(O)c(OC)c1)O2` (stereo partly specified) [TOMENTODIPLACONE], the pEC50 in assay [1], in assay [2], in assay [3], in assay [4], in assay [5] and in assay [6] was below 5.00 throughout. The pEC50 in assay [7] was below 5.00.

One may read the pEC50 as the negative decadic logarithm of the EC50, by convention in mol/L.
